One may read the pKd as the negative decadic logarithm of the Kd, by convention in mol/L. As usually defined, the pIC50 is −log10 of the IC50, conventionally taken in molar units. Broadly, the AUC is concentration integrated over time. Low values mean low exposure, high ones high exposure. As usually defined, the Cmax is the highest concentration seen after dosing.

We go through one compound from ChEMBL document CHEMBL2331331 (J Med Chem, 2013).

In series [1] the target is Receptor-type tyrosine-protein kinase FLT3 (Homo sapiens, UniProt P36888, ITD). Briefly: Binding affinity to FLT3-ITD mutant (unknown origin).
The target in series [2] is Serine/threonine-protein kinase PAK 4 (Homo sapiens, UniProt O96013). Briefly: Inhibition of PAK4 (unknown origin). An outline of the steps: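 Single selected panel of recombinant human protein kinases, screened in vitro. The value reported is the IC50 against each kinase.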
A further series concerns HCT-116. Kind of series: Cytotoxicity against human HCT116 cells assessed as growth inhibition after 72 hrs by MTT assay. The note with it: HCT-116, 72 h.
In series [3] the target is Dual specificity mitogen-activated protein kinase kinase 1 (Homo sapiens, UniProt Q02750). Kind of series: Inhibition of MEK1 (unknown origin).
Dual specificity mitogen-activated protein kinase kinase 1, sequence (Q02750 whole entry): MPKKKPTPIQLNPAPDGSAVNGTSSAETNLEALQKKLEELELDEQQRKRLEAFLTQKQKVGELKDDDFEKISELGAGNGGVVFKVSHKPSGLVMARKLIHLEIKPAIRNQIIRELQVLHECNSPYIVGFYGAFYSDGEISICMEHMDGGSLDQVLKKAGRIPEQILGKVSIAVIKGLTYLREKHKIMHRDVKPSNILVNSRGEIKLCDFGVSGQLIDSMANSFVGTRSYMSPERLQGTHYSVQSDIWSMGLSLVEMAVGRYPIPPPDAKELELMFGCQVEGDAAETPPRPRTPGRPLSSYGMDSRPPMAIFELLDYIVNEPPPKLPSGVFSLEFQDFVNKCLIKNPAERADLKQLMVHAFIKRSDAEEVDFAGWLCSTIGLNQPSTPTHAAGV
The test system of series [4] is MV4-11. Briefly: Induction of apoptosis in human MV4-11 cells assessed as early apoptotic cells at 0.003 uM after 24 hrs by annexin V-FITC/propidium iodide staining-based FACS flow cytometric analysis (reference value: 1.61%). It counts as functional. (Flow cytometry measures light scatter and fluorescence of single cells or particles in a stream.)
For the next series, the system named is A549. Briefly: Cytotoxicity against human A549 cells assessed as growth inhibition after 72 hrs by MTT assay. The note with it: A549, 72 h.
The next series deals with LoVo. Kind of series: Cytotoxicity against human LoVo cells assessed as growth inhibition after 72 hrs by MTT assay.
A short description of series [5]: AUC (0 to 24 hrs) in Sprague-Dawley rat at 10 mg/kg/day, po. The note with it: plasma. It counts as ADME, organism-based. The arrangement: dose 10 mg/kg/day, time < 24 hr, route oral.
Series [6] deals with MV4-11. Kind of series: Induction of apoptosis in human MV4-11 cells assessed as late apoptotic cells at 0.03 uM after 24 hrs by annexin V-FITC/propidium iodide staining-based FACS flow cytometric analysis (reference value: 4.28%). Type of series: functional.
A further series concerns HeLa. Briefly: Cytotoxicity against human HeLa cells assessed as growth inhibition after 72 hrs by MTT assay. Type of series: functional, cell-based. In short, it runs like this:
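MTT viability assay with serial inhibitor dilutions for 72 h at 37 °C, then MTT for 2–4 h and OD read at 570 nm. Leukemia lines were seeded at (1–4) × 10⁴ cells/well and lysed with 20% acidified SDS. Adherent lines were seeded at (2–5) × 10³ cells/well, dosed after 24 h and dissolved in DMSO. Triplicate; mean ± SD.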
For orientation: Tetrazolium assays rely on reduction of a dye to a coloured formazan, in cell work by metabolically active cells.

The next series deals with Myotonin-protein kinase (Homo sapiens, UniProt Q09013). Briefly: Inhibition of DMPK (unknown origin).
Myotonin-protein kinase, sequence (Q09013 whole entry): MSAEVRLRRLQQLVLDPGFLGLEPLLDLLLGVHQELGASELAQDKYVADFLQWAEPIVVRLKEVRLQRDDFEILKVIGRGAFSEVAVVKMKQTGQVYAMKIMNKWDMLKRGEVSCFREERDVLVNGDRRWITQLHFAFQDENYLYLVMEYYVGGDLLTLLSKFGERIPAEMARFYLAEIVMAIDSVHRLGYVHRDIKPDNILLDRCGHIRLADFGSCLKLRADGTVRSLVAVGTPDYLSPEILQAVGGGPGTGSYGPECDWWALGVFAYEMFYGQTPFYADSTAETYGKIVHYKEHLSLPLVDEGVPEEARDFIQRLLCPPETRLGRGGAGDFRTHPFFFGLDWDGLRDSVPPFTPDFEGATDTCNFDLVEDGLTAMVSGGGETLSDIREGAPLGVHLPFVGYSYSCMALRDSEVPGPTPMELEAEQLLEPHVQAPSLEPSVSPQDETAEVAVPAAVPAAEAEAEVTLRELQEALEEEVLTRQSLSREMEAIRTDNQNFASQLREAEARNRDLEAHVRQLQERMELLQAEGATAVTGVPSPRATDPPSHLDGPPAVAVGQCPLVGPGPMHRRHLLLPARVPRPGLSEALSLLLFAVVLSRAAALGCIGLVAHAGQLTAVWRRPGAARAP
In series [7] the test system is MV4-11. Briefly: Induction of apoptosis in human MV4-11 cells assessed as early apoptotic cells at 0.03 uM after 24 hrs by annexin V-FITC/propidium iodide staining-based FACS flow cytometric analysis (reference value: 1.61%). Type of series: functional.
A short description of series [8]: Cmax in Sprague-Dawley rat at 10 mg/kg/day, po measured within 7 hrs. Type of series: ADME, organism-based. The arrangement: dose 10 mg/kg/day, route oral. The note with it: in vivo.
For series [9], the system named is MV4-11. Briefly: Induction of apoptosis in human MV4-11 cells assessed as late apoptotic cells at 0.01 uM after 24 hrs by annexin V-FITC/propidium iodide staining-based FACS flow cytometric analysis (reference value: 4.28%). It counts as functional.
In the next series the test system is KARPAS-299. Kind of series: Cytotoxicity against human KARPAS299 cells assessed as growth inhibition after 72 hrs by MTT assay. The note with it: KARPAS-299, 72 h.
Series [10] addresses Mitogen-activated protein kinase kinase kinase 9 (Homo sapiens, UniProt P80192). Briefly: Inhibition of MLK1 (unknown origin).
Series [11] deals with T1, Receptor-type tyrosine-protein kinase FLT3 (Homo sapiens, UniProt P36888).
T1 sequence (P36888 whole entry): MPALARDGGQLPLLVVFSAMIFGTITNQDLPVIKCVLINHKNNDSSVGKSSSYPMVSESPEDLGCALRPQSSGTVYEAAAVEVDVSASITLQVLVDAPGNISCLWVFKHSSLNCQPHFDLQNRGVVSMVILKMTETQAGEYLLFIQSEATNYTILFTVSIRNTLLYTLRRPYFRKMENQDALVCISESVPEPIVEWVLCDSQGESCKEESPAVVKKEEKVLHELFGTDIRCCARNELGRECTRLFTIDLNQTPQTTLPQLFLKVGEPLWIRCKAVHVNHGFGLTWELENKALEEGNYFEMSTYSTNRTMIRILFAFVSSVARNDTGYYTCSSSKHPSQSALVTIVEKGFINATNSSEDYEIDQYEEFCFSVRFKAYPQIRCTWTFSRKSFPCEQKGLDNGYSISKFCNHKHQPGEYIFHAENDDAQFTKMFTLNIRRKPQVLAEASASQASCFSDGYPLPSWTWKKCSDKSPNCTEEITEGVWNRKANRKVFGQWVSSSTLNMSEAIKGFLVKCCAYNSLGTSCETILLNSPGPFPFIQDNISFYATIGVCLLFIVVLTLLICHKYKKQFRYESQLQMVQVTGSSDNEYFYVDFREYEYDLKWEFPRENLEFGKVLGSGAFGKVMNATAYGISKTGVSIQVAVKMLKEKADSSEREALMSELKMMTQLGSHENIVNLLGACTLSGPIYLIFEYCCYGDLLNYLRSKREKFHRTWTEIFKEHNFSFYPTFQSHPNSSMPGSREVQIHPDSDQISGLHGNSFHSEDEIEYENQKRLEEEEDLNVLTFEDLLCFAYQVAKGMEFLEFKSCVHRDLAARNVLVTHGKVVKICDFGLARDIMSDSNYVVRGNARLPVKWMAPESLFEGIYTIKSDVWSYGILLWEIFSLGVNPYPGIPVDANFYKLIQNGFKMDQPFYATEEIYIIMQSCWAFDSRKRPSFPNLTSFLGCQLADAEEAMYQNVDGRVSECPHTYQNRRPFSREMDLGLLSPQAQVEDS
Kind of series: Inhibition of FLT3 in human MV4-11 cells assessed as inhibition of STAT5 phosphorylation after 20 hrs by Western blotting analysis. Type of series: cell-based. (Immunoblotting shows a protein as a band on a membrane.)

The next series relates to MKN-45. Kind of series: Cytotoxicity against human MKN45 cells assessed as growth inhibition after 72 hrs by MTT assay. The note with it: MKN-45, 72 h.
Series [12] deals with MV4-11. Briefly: Antitumor activity against FLT3-ITD-positive human MV4-11 cells xenografted in NOD-SCID mouse assessed as tumor growth inhibition at 10 mg/kg/day, po after 3 days by Ki67 staining-based light microscopic analysis relative to vehicle-treated control. Type of series: functional, organism-based. An outline of the steps:
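Mice (NOD-SCID) bearing sc MV4-11 tumors given 10 mg/kg/d by oral gavage. Tumors removed after 2–4 days and formalin-fixed. Sections immunostained for Ki67 (proliferation) or p-STAT5, or TUNEL-stained (apoptosis). Imaged by light microscopy and compared with vehicle group.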

Series [13] deals with MV4-11. Briefly: Induction of apoptosis in human MV4-11 cells after 24 hrs by annexin V-FITC/propidium iodide staining-based FACS flow cytometric analysis. It counts as functional, cell-based.
Series [14] has as its target Vascular endothelial growth factor receptor 2 (Danio rerio) (UniProt Q5GIT4). Kind of series: Inhibition of VEGFR2 in transgenic zebrafish embryo assessed as inhibition of intersegmental vessels formation at 5 uM measured 33 hrs post fertilization by fluorescence microscopic analysis. An outline of the steps: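 FLK-1:EGFP transgenic zebrafish embryos, 10 per well, exposed at 28.5 °C from 15 to 31 hpf to compound in fish water at 1.25, 2.5 or 5 μM (diluted from a 10 mmol/L DMSO stock); 0.3% DMSO as vehicle control. Embryos were imaged at 33 hpf, and ISVs above the yolk extension were scored for length. n = 11, mean ± SD, ANOVA.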

In series [15] the target is Insulin-like growth factor 1 receptor (Homo sapiens, UniProt P08069). Briefly: Inhibition of IGF1R (unknown origin).
Insulin-like growth factor 1 receptor, sequence (P08069 31-736 limits assumed): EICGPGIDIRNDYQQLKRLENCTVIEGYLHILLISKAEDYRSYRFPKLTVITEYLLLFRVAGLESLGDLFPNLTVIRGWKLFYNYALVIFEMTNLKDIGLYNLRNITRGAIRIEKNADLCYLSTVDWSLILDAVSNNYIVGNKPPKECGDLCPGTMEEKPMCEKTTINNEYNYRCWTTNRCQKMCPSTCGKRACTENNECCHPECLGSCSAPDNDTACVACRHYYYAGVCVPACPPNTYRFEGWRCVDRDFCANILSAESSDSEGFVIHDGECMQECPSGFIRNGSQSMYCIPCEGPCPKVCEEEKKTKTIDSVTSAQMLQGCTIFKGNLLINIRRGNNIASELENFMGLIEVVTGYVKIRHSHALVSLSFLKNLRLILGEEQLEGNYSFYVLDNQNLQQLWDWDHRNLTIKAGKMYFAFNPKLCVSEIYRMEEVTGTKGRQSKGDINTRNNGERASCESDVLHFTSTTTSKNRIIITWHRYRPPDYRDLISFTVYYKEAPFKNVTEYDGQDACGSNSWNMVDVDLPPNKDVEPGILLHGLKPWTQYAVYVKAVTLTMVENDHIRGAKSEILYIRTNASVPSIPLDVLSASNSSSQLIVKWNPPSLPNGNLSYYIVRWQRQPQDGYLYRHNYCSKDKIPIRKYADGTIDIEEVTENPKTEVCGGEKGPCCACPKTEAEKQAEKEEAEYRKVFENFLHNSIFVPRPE
Insulin-like growth factor 1 receptor, sequence (P08069 741-1367 limits assumed): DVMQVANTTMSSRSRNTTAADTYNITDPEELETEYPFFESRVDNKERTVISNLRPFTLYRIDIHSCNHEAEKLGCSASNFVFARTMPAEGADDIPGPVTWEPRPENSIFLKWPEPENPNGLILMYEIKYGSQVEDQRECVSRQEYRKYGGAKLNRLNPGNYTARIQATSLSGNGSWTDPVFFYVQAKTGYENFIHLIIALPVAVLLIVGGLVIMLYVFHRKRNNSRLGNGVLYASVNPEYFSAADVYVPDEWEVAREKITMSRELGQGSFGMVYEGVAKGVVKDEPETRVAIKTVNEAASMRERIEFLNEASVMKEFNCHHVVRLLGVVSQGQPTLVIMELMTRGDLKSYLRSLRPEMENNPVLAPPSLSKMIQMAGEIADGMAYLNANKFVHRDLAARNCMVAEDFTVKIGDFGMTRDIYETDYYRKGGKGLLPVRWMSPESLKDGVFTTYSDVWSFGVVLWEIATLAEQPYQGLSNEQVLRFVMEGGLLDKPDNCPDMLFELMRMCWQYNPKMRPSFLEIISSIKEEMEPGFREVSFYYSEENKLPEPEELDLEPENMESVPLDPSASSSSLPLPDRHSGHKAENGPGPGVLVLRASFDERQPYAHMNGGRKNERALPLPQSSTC

pIC50, pKd: −log10 of the molar value. Active and inactive are the calls of the source. The rule behind the calls is not given here.

Mitogen-activated protein kinase kinase kinase 9, sequence (P80192 whole entry): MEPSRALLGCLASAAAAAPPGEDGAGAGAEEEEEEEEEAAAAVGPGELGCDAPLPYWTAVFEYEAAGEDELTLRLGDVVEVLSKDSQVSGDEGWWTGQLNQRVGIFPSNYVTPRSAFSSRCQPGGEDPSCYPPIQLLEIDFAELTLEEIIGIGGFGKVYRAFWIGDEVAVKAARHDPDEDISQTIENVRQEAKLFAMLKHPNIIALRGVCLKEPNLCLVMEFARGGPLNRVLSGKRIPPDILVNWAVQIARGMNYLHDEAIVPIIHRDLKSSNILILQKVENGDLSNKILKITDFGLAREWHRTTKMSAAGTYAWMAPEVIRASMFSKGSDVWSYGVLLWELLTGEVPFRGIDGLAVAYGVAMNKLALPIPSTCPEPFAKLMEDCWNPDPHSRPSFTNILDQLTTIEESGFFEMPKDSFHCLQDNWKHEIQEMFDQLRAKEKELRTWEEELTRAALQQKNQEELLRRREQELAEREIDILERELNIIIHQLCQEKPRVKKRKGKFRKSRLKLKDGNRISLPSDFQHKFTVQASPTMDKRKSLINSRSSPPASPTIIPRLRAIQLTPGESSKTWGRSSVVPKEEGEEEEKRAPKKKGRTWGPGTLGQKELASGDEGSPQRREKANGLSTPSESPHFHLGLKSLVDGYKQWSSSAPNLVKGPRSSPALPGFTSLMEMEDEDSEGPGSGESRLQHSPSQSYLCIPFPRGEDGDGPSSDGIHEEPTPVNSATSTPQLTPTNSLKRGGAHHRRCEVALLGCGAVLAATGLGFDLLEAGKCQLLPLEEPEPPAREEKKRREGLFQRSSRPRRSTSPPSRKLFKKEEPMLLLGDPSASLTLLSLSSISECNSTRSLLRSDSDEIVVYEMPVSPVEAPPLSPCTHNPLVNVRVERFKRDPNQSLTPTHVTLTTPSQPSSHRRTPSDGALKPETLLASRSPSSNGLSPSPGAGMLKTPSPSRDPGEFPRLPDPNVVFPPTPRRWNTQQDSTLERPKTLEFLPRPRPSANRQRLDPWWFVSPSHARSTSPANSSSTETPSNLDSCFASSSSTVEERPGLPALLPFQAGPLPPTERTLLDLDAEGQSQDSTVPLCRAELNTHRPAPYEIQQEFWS
Vascular endothelial growth factor receptor 2 (Danio rerio), sequence (Q5GIT4 whole entry): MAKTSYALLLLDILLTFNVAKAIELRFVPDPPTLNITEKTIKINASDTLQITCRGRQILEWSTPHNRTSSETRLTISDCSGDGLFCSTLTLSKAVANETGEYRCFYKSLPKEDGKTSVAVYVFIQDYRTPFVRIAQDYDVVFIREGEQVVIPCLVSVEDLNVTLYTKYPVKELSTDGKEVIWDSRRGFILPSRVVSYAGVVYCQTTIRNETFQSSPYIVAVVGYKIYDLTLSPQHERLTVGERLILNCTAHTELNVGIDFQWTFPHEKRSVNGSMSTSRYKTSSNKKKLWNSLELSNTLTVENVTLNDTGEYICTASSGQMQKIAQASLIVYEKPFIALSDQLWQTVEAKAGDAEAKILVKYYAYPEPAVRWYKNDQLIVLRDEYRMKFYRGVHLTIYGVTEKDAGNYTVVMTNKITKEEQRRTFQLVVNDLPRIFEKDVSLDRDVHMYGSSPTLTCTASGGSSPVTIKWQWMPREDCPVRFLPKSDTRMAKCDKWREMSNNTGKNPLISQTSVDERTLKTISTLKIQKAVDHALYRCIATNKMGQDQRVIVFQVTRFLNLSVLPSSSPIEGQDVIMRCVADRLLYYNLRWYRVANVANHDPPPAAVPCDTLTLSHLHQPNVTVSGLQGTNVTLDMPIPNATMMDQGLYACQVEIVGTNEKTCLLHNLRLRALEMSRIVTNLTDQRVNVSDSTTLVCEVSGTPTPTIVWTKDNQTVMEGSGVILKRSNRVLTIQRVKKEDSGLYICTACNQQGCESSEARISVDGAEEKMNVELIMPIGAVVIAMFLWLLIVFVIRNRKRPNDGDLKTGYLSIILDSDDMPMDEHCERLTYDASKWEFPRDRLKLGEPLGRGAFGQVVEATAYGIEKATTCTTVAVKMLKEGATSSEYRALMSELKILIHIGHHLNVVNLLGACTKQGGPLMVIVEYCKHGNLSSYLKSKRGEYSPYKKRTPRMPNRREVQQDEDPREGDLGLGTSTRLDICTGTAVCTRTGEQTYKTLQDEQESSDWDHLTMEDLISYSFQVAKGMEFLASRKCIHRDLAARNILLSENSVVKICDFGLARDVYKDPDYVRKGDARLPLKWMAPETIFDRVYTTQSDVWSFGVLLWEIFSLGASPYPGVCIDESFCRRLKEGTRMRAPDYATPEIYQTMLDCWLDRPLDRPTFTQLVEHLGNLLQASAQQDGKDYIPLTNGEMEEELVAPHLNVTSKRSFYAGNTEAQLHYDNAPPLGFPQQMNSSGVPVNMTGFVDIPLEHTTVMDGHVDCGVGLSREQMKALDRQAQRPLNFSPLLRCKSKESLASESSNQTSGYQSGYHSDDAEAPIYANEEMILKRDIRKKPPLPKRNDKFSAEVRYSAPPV

In series [1], `O=C(Nc1ccc(Oc2ncnc3[nH]ncc23)cc1)Nc1ccc(Cl)c(C(F)(F)F)c1` showed a pKd of 8.37. Also, the pIC50 (in series [2]; with HCT-116; in series [3]; in the series with A549; in the series on LoVo; in the series on HeLa) was under 5.00 in each case. Besides, the pIC50 against Myotonin-protein kinase was under 5.00; with KARPAS-299, under 5.00; in series [10] it was under 5.00; in series [11] it was 8.52; with MKN-45, 5.08; in [15], under 5.00. Also, the Activity in the series on MV4-11 [4] is 5.16%; in the series with MV4-11 [6], 17.8%; in the series on MV4-11 [7], 8.93%; in the series on MV4-11 [9], 9.64%; with MV4-11 [13], “Dose-dependent effect”. For the same compound, the AUC at 24 h in series [5] was 319 µg·h/mL. This compound had a Cmax in [8] of 15100 ng/mL. In addition, the TGI entry in the series on MV4-11 [12] is “Active”. The inhibition entry in series [14] was “Active”.
